The assay deals with K562. The assay can be described thus: Cytotoxicity against human K562 cells assessed as growth inhibition after 72 hrs by MTT assay. The class given is functional, cell-based. As to conditions: for IC50: K562, 72 h. Put shortly:
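K562 leukaemia cells exposed to compounds for 72 h at 37 °C in a humidified 5% CO2 incubator, with MTT read-out. IC50 is the concentration inhibiting cell growth by 50%, estimated from two concentrations per compound. Values are the mean of two independent assays, each run in duplicate; coefficients of variation <10%.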

The term IC50 denotes the concentration that inhibits the measured activity by half.

Turning to `COc1ccc(CCc2cc(O)cc(OCC=C(C)C)c2)cc1O`, the “growth inhibition (GI)” value is “Dose-dependent effect” and the IC50 was determined as 31.6 µM.

`COC(=O)/C=C/c1ccc(OC/C=C(\C)C=O)cc1`: the “growth inhibition (GI)” value was “Dose-dependent effect” and the IC50 was determined as 57.5 µM.

For the compound `COC(=O)/C=C/c1ccc(OC/C=C(\C)CO)cc1`, the “growth inhibition (GI)” value was “Dose-dependent effect” and the concentration for half-maximal inhibition (IC50) was 70.8 µM.

With `COc1cc(CCc2cc(O)cc(OC)c2CC=C(C)C)ccc1O`, the “growth inhibition (GI)” value was “Dose-dependent effect” and the IC50 turned out to be 10 µM.

For `COc1cc(/C=C/c2cc(O)cc(OCC=C(C)C)c2)ccc1O`, the “growth inhibition (GI)” value is “Dose-dependent effect” and the IC50 turned out to be 21 µM.

On to `COc1cc(/C=C/c2cc(O)cc(OC)c2CC=C(C)C)ccc1O`, for which the “growth inhibition (GI)” value was “Dose-dependent effect” and the IC50 was found to be 0.1 µM.

On to `COc1ccc(/C=C/c2cc(O)cc(OCC=C(C)C)c2)cc1O`, for which the “growth inhibition (GI)” value is “Dose-dependent effect” and the IC50 came to 46.8 µM.

Regarding `COc1cc(CCc2cc(O)cc(OCC=C(C)C)c2)ccc1O`, the “growth inhibition (GI)” value was “Dose-dependent effect” and the IC50 came out at 63 µM.

As for `COC(=O)/C=C/c1ccc(OCC=C(C)C)cc1`, the “growth inhibition (GI)” value was “Dose-dependent effect” and the half-maximal inhibitory concentration (IC50) came out at 97.7 µM.

(Values after ChEMBL document CHEMBL2375257, “Synthesis of C- and O-prenylated tetrahydroxystilbenes and O-prenylated cinnamates and their action towards cancer cells” (Eur J Med Chem, 2013).)
